Experimental data pooled from the literature.
Each line is one published result; the experiments were not run side by side.
pknB: Serine/threonine-protein kinase PknB (pknB, Mycobacterium tuberculosis, UniProt P9WI81)
DPP4: Dipeptidyl peptidase 4 (DPP4, Homo sapiens, UniProt P27487)
1-deoxy-D-xylulose 5-phosphate reductoisomerase: 1-deoxy-D-xylulose 5-phosphate reductoisomerase (Mycobacterium tuberculosis, UniProt P9WNS1)
ENAH: Protein enabled homolog (ENAH, UniProt Q8N8S7)

SMILES	target	effect on	mode	method	pH	endpoint	result
COc1cccc(-c2ccnc(Nc3ccc(N4CCN(C(=O)OC(C)(C)C)CC4)c(C(F)(F)F)c3)n2)c1	pknB	cell-free assay	inhibitor	–	–	Ki	> 5.9 µM
CC(C)[C@H](N)C(=O)N1CCC[C@H]1C(=O)N[C@H](C(=O)N1CCC[C@H]1C(=O)N[C@@H](CO)C(=O)O)C(C)C	DPP4	enzyme activity	inhibitor	absorbance	pH 8	IC50	92.9 µM
CC(=O)N(O)CCC(c1cc2ccccc2o1)P(=O)(O)O (stereo not shown)	1-deoxy-D-xylulose 5-phosphate reductoisomerase	enzyme activity	inhibitor	absorbance	pH 7.5	IC50	9.6 µM
CC(=O)N[C@@H](CO)C(=O)N[C@@H](Cc1ccccc1)C(=O)N[C@@H](CCC(=O)O)C(=O)N[C@@H](Cc1ccccc1)C(=O)N1CCC[C@H]1C(=O)N1CCC[C@H]1C(=O)N1CCC[C@H]1C(=O)N1CCC[C@H]1C(=O)N[C@H](C(=O)N[C@@H](CCC(=O)O)C(=O)N[C@@H](CC(=O)O)C(=O)N[C@@H](CCC(=O)O)C(=O)N[C@@H](CC(C)C)C(N)=O)[C@@H](C)O	ENAH	binding	–	fluorescence	–	Kd	13 µM
CC(=O)N(O)CCC(c1ccc(-c2cccnc2)cc1)P(=O)(O)O (stereo not shown)	1-deoxy-D-xylulose 5-phosphate reductoisomerase	enzyme activity	inhibitor	absorbance	pH 7.5	IC50	0.8 µM
CC(=O)N[C@@H](Cc1ccccc1Cl)C(=O)N1CCC[C@H]1C(=O)N1CCC[C@H]1C(=O)N1CCC[C@H]1C(=O)N1CCC[C@H]1C(=O)N[C@H](C(=O)N[C@@H](CCC(=O)O)C(=O)N[C@@H](CC(=O)O)C(=O)N[C@@H](CCC(=O)O)C(=O)N[C@@H](C)C(N)=O)[C@@H](C)O	ENAH	binding	–	fluorescence	–	Kd	3.5 µM
CC(C)C[C@H](NC(=O)[C@@H]1CCCN1C(=O)[C@@H](NC(=O)[C@@H]1CCCN1C(=O)[C@@H](N)C(C)C)C(C)C)C(=O)O	DPP4	enzyme activity	inhibitor	absorbance	pH 8	IC50	130 µM
CC(C)(C)OC(=O)N1CCN(c2ccc(Nc3nccc(-c4ccccc4)n3)cc2C(F)(F)F)CC1	pknB	cell-free assay	inhibitor	–	–	Ki	> 5.9 µM
CC(C)[C@H](N)C(=O)N1CCC[C@H]1C(=O)N[C@H](C(=O)N1CCC[C@H]1C(=O)N[C@@H](CCCCN)C(=O)O)C(C)C	DPP4	enzyme activity	inhibitor	absorbance	pH 8	IC50	104 µM
CC(=O)N(O)CCC(c1ccc2c(c1)OCO2)P(=O)(O)O (stereo not shown)	1-deoxy-D-xylulose 5-phosphate reductoisomerase	enzyme activity	inhibitor	absorbance	pH 7.5	IC50	1.5 µM
